According to ChEMBL document CHEMBL4354843, “Structure-Based Design of a Potent and Selective Covalent Inhibitor for SRC Kinase That Targets a P-Loop Cysteine” (J Med Chem, 2020):

What was measured:
[1] = target: Serine/threonine-protein kinase PknB (Mycobacterium tuberculosis) (UniProt P9WI81); assay: Binding affinity to wild-type Mycobacterium tuberculosis partial length PKNB (M1 to G279 residues) expressed in mammalian expression system assessed as residual binding level at 1 uM by Kinomescan method relative to control
Summary of the method: (§1)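 Active-site-directed KinomeScan competition binding panel covering 468 kinases, compound tested at 1 μM. Each readout is the kinase signal remaining with compound, expressed as a percentage of the DMSO control. […]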

[2] = target: Serine/threonine-protein kinase 36 (Homo sapiens) (UniProt Q9NRP7); assay: Binding affinity to wild-type human partial length STK36 (M1 to T271 residues) expressed in bacterial expression system assessed as residual binding level at 1 uM by Kinomescan method relative to control
Summary of the method: (§2)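 Active site-directed competition binding panel (KinomeScan, 468 kinases). Test compound at 1 μM. Read-out is kinase binding remaining versus DMSO control, expressed as percent of control. Scores above 35% are treated as weak binding.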

[3] = target: Vascular endothelial growth factor receptor 2 (Homo sapiens) (UniProt P35968); assay: Binding affinity to wild-type human partial length VEGFR2 (R787 to P1253 residues) expressed in mammalian expression system assessed as residual binding level at 1 uM by Kinomescan method relative to control; summary of the method: as §2
[4] = target: Ribosomal protein S6 kinase alpha-3 (Homo sapiens) (UniProt P51812); assay: Binding affinity to wild-type human partial length C-terminal RSK2 kinase domain 2 (V402 to S715 residues) expressed in mammalian expression system assessed as residual binding level at 1 uM by Kinomescan method relative to control
[5] = target: Mitogen-activated protein kinase kinase kinase 20 (Homo sapiens) (UniProt Q9NYL2); assay: Binding affinity to wild-type human partial length ZAK (M1 to L331 residues) expressed in bacterial expression system assessed as residual binding level at 1 uM by Kinomescan method relative to control; summary of the method: as §2
Sequence of Mitogen-activated protein kinase kinase kinase 20 (Homo sapiens) (Q9NYL2 2-800 limits assumed): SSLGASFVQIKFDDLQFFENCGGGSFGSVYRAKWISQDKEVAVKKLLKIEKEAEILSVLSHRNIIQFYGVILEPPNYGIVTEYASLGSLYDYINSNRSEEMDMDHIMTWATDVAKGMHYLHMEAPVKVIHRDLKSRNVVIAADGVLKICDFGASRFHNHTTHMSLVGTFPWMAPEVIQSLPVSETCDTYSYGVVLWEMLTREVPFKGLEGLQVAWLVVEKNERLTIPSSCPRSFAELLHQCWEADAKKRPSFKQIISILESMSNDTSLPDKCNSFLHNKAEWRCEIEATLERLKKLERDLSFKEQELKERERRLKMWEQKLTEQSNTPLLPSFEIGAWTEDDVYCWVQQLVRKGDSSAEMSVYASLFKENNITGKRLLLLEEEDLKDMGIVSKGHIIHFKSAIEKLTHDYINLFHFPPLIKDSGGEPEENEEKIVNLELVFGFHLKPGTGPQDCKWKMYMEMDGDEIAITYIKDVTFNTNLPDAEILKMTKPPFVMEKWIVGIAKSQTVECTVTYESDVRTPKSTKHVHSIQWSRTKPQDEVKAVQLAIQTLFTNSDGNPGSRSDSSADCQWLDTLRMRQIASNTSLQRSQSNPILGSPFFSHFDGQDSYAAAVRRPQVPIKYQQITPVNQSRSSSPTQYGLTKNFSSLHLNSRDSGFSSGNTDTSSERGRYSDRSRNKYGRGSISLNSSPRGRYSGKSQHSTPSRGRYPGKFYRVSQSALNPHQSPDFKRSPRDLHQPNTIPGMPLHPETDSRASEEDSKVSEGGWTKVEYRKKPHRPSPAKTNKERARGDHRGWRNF

[6] = system: Mast/stem cell growth factor receptor Kit (Homo sapiens), P10721 [V559D,T670I]; assay: Binding affinity to human partial length KIT V559D/T670I double mutant (Y545 to D952 residues) expressed in bacterial expression system assessed as residual binding level at 1 uM by Kinomescan method relative to control
Sequence of Mast/stem cell growth factor receptor Kit (Homo sapiens), P10721 [V559D,T670I] (P10721 whole entry V559D/T670I, the tested form may be a part): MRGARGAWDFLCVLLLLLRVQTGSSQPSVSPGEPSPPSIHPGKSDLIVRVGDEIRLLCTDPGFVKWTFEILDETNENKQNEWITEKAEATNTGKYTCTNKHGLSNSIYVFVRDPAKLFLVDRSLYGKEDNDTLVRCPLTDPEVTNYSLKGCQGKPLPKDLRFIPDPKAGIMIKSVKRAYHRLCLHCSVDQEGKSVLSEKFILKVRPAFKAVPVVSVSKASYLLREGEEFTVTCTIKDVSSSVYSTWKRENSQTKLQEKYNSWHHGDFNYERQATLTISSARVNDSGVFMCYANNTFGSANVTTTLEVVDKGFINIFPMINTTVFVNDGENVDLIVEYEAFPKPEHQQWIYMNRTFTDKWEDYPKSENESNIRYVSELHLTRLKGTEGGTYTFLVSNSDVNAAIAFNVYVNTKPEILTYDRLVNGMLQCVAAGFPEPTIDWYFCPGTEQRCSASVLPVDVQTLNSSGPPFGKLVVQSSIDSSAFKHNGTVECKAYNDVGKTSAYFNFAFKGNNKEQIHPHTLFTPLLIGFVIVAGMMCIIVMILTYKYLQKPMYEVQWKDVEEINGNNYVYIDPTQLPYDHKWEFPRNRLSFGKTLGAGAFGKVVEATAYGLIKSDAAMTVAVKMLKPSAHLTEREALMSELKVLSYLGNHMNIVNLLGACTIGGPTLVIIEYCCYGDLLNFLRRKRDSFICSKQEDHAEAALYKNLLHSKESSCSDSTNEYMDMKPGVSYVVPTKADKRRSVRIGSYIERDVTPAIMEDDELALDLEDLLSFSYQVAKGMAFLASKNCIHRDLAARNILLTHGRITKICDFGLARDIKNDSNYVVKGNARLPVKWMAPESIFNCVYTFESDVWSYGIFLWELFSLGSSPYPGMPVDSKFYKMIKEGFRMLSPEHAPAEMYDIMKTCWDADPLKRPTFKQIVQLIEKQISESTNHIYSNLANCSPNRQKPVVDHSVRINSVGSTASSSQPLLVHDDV
Summary of the method: (§3)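 KinomeScan active site-directed competition binding panel (468 kinases), compound tested at 1 μM. Result expressed as remaining kinase signal versus DMSO control (percent of control).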

[7] = target: Tyrosine-protein kinase HCK (Homo sapiens, UniProt P08631); assay: Inhibition of HCK (unknown origin)
[8] = target: Eukaryotic translation initiation factor 2-alpha kinase 1 (Homo sapiens) (UniProt Q9BQI3); assay: Binding affinity to wild-type human partial length EIF2AK1 (Q147 to E603 residues) expressed in mammalian expression system assessed as residual binding level at 1 uM by Kinomescan method relative to control
[9] = target: Phosphatidylinositol 4-kinase beta (Homo sapiens) (UniProt Q9UBF8); assay: Binding affinity to wild-type human full length PIK4CB (M1 to M828 residues) expressed in mammalian expression system assessed as residual binding level at 1 uM by Kinomescan method relative to control
Summary of the method: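 Active-site-directed competition binding panel (KinomeScan) covering 468 kinases. Test agent was screened at 1 μM. The read-out is the remaining kinase signal expressed relative to a DMSO control. Scores above 35%, taken as weak binding, were not reported.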

[10] = target: Phosphorylase b kinase gamma catalytic chain, liver/testis isoform (Homo sapiens) (UniProt P15735); assay: Binding affinity to wild-type human partial length PHKG2 (M1 to W300 residues) expressed in bacterial expression system assessed as residual binding level at 1 uM by Kinomescan method relative to control
[11] = target: Serine/threonine-protein kinase 3 (Homo sapiens) (UniProt Q13188); assay: Binding affinity to wild-type human partial length MST2 (D17 to E318 residues) expressed in bacterial expression system assessed as residual binding level at 1 uM by Kinomescan method relative to control
[12] = target: Mitogen-activated protein kinase kinase kinase 3 (Homo sapiens) (UniProt Q99759); assay: Binding affinity to wild-type human partial length MAP3K3 (E320 to Y626 residues) expressed in mammalian expression system assessed as residual binding level at 1 uM by Kinomescan method relative to control
[13] = target: Serine/threonine-protein kinase MRCK beta (Homo sapiens) (UniProt Q9Y5S2); assay: Binding affinity to wild-type human partial length MRCKB (L56 to S417 residues) expressed in bacterial expression system assessed as residual binding level at 1 uM by Kinomescan method relative to control
Sequence of Serine/threonine-protein kinase MRCK beta (Homo sapiens) (Q9Y5S2 whole entry, the tested form may be a part): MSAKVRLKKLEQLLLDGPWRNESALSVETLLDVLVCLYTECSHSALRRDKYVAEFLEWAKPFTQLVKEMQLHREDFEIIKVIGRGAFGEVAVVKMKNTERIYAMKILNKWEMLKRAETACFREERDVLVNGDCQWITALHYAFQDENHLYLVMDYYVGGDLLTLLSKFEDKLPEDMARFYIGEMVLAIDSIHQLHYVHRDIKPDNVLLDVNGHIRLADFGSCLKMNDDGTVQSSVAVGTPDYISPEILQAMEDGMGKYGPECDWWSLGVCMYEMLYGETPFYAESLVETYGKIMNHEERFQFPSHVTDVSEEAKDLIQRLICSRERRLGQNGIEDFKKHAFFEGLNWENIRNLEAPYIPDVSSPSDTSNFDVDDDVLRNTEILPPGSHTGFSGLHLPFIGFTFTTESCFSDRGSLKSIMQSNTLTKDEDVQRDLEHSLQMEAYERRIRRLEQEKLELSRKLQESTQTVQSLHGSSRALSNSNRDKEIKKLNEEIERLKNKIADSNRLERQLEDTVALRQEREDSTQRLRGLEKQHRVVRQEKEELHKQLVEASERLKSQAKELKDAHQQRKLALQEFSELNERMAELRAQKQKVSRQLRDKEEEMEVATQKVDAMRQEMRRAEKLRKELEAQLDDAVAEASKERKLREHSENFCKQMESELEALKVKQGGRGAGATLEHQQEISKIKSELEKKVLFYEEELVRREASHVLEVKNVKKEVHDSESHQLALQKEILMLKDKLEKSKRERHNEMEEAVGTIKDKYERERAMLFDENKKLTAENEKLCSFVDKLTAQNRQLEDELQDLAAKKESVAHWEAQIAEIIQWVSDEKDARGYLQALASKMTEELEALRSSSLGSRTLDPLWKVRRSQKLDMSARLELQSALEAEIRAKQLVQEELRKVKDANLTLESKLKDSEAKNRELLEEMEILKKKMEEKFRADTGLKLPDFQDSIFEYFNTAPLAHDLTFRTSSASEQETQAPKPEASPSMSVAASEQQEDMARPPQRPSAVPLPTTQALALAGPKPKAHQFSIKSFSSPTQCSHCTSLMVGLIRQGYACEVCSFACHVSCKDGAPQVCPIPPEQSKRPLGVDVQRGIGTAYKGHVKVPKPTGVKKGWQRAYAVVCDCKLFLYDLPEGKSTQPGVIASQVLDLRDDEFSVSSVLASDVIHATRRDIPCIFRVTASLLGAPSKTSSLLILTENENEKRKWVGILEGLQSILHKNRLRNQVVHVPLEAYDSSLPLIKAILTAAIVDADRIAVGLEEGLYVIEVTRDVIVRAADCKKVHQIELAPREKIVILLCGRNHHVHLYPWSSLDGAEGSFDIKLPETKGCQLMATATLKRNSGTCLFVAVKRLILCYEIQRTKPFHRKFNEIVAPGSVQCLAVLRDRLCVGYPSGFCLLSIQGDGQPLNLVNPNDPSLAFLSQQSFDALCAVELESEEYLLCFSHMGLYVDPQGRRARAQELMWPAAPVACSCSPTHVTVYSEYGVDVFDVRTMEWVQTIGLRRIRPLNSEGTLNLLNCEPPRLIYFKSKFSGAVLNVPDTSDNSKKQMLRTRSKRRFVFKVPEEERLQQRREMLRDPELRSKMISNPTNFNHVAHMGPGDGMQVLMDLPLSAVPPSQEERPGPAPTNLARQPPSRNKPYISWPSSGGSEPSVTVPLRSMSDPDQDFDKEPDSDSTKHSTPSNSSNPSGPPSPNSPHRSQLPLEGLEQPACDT

[14] = target: Citron Rho-interacting kinase (Homo sapiens) (UniProt O14578); assay: Binding affinity to wild-type human partial length CIT (M68 to E432 residues) expressed in bacterial expression system assessed as residual binding level at 1 uM by Kinomescan method relative to control
[15] = target: SNF-related serine/threonine-protein kinase (Homo sapiens) (UniProt Q9NRH2); assay: Binding affinity to wild-type human partial length SNRK (M1 to E339 residues) expressed in mammalian expression system assessed as residual binding level at 1 uM by Kinomescan method relative to control
[16] = target: LIM domain kinase 2 (Homo sapiens) (UniProt P53671); assay: Binding affinity to wild-type human full length LIMK2 (M1 to P638 residues) expressed in bacterial expression system assessed as residual binding level at 1 uM by Kinomescan method relative to control; summary of the method: as §1
[17] = system: Receptor-type tyrosine-protein kinase FLT3 (Homo sapiens), P36888 [UNDEFINED MUTATION]; assay: Binding affinity to human partial length FLT3 ITD/F691L double mutant expressed in bacterial expression system assessed as residual binding level at 1 uM by Kinomescan method relative to control; summary of the method: as §3
Sequence of Receptor-type tyrosine-protein kinase FLT3 (Homo sapiens), P36888 [UNDEFINED MUTATION] (P36888 whole entry, looked up, stated change not applied, the tested form may be a part): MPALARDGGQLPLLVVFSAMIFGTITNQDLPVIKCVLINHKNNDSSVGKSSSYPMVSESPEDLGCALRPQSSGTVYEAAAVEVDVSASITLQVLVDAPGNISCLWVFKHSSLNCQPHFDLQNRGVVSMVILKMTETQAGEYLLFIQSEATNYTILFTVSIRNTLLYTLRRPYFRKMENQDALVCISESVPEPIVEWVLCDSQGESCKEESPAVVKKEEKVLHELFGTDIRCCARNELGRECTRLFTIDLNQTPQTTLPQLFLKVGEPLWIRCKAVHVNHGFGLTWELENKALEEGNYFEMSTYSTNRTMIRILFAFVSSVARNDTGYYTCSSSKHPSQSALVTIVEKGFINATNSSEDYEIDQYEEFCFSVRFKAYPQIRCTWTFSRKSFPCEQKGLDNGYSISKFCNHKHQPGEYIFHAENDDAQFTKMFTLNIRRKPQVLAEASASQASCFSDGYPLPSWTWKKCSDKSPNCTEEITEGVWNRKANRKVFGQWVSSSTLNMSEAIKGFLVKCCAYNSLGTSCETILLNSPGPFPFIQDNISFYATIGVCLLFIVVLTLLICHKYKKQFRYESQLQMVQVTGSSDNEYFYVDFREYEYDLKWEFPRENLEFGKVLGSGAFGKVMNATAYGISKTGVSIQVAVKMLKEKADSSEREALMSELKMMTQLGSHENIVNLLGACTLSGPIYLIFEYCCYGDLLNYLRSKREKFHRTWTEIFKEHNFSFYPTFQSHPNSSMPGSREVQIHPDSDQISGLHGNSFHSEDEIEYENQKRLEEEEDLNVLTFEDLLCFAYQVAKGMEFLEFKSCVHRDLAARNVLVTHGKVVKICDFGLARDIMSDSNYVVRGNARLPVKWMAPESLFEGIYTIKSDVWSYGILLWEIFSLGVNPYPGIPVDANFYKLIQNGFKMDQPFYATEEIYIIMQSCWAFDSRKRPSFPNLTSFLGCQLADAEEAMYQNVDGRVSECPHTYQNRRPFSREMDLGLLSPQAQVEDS

[18] = system: Tyrosine-protein kinase ABL1 (Homo sapiens), P00519 [M351T]; assay: Binding affinity to human phosphorylated ABL1 M351T mutant (S229 to K512 residues) expressed in mammalian expression system assessed as residual binding level at 1 uM by Kinomescan method relative to control; summary of the method: as §1
[19] = target: Interleukin-1 receptor-associated kinase 3 (Homo sapiens) (UniProt Q9Y616); assay: Binding affinity to wild-type human partial length IRAK3 (V147 to E596 residues) expressed in bacterial expression system assessed as residual binding level at 1 uM by Kinomescan method relative to control
Sequence of Interleukin-1 receptor-associated kinase 3 (Homo sapiens) (Q9Y616 whole entry, the tested form may be a part): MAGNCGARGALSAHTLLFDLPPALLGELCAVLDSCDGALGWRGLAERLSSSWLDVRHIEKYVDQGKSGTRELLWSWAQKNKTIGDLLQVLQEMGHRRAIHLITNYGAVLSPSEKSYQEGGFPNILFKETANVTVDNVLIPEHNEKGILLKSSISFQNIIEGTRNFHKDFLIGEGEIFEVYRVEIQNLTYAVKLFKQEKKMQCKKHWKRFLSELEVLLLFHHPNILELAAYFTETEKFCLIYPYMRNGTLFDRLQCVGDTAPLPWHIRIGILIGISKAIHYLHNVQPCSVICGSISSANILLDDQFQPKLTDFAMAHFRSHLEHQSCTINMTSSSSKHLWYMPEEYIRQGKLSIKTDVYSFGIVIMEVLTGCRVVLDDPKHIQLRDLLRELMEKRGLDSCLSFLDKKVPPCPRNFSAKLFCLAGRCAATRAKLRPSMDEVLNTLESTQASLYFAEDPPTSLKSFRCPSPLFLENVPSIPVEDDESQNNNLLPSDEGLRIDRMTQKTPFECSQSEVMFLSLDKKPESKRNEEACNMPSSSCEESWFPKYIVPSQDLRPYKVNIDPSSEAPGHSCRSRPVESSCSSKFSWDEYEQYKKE

[20] = target: Tyrosine-protein kinase receptor UFO (Homo sapiens) (UniProt P30530); assay: Binding affinity to wild-type human partial length AXL (R497 to Y821 residues) expressed in bacterial expression system assessed as residual binding level at 1 uM by Kinomescan method relative to control
[21] = target: Myosin-IIIa (Homo sapiens) (UniProt Q8NEV4); assay: Binding affinity to wild-type human partial length MYO3A (M1 to K338 residues) expressed in bacterial expression system assessed as residual binding level at 1 uM by Kinomescan method relative to control

## C=CC(=O)Nc1ccccc1Nc1nc(Nc2ccc(N3CCN(C)CC3)cc2)ncc1C(=O)Nc1c(C)cccc1Cl
[1]
  Activity: 100%
[2]
  Activity: 47%
[3]
  Activity: 94%
[4]
  Activity: 100%
[5]
  Activity: 98%
[6]
  Activity: 100%
[7]
  IC50: 3 nM
[8]
  Activity: 100%
[9]
  Activity: 91%
[10]
  Activity: 100%
[11]
  Activity: 100%
[12]
  Activity: 100%
[13]
  Activity: 100%
[14]
  Activity: 100%
[15]
  Activity: 100%
[16]
  Activity: 100%
[17]
  Activity: 85%
[18]
  Activity: 0.8%
[19]
  Activity: 100%
[20]
  Activity: 100%
[21]
  Activity: 100%
